According to ChEMBL document CHEMBL1127442, “Triazolinone biphenylsulfonamide derivatives as orally active angiotensin II antagonists with potent AT1 receptor affinity and enhanced AT2 affinity” (J Med Chem, 1994):
pIC50: −log10 of the molar value. “And” between values parts separate entries of the source, which are not always exact repeats. Identical values can stand only once.

How the values were obtained:
Rattus norvegicus [1] = experiment: Time from onset of action until significant (i.e., >=30%) inhibition of pressor response is no longer observed, at 0.3 (mg/kg) peroral dose; type: functional
Summary of the method: (§1)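 Conscious catheterized male Sprague-Dawley rats received compound iv or po as the water-soluble potassium salt, or in PEG 400 orally. AII (0.1 μg/kg iv) boluses were repeated at intervals while the compound was active.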

[2] = target: T1, Type-2 angiotensin II receptor (Rattus norvegicus, UniProt P35351); experiment: In vitro inhibitory activity against angiotensin II rat midbrain AT2 receptor using radioligand [125I]-Sar Ile-AII
T1 sequence (P35351 whole entry): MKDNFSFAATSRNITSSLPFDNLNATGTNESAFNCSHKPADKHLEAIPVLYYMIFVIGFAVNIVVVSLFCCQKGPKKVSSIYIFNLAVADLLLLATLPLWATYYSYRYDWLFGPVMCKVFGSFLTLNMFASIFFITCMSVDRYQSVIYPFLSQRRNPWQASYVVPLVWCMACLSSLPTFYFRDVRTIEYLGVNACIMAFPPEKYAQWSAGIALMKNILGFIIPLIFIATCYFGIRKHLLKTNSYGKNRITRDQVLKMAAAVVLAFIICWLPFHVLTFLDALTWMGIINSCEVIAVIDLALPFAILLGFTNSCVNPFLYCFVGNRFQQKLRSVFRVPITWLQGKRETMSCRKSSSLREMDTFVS
Summary of the method: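 Dithiothreitol ([…]) was added to the assay mixture to abolish residual AT1 binding. Tubes were run in duplicate, and IC50 came from nonlinear regression of displacement curves.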

Rattus norvegicus [3] = experiment: Inhibition of AII pressor response by the compound in conscious, normotensive rats, at 0.3 (mg/kg) intravenous dose; type: functional
Summary of the method: (§2)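 Male Sprague-Dawley rats (300-400 g) were conscious and catheterized for iv dosing and arterial pressure. Compound was given iv or po as the potassium salt in water, with PEG 400 for some oral doses. […] Peak inhibition is the mean of ≥2 rats.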

Rattus norvegicus [4] = experiment: Time from onset of action until significant (i.e., >=30%) inhibition of pressor response is no longer observed, at 1 (mg/kg) intravenous dose; type: functional
[5] = target: T2, Type-1 angiotensin II receptor (Oryctolagus cuniculus, UniProt P34976); experiment: In vitro inhibitory activity against angiotensin II rabbit aorta AT1 receptor using radioligand [125I]-Sar Ile-AII; type: tissue-based
T2 sequence (P34976 whole entry): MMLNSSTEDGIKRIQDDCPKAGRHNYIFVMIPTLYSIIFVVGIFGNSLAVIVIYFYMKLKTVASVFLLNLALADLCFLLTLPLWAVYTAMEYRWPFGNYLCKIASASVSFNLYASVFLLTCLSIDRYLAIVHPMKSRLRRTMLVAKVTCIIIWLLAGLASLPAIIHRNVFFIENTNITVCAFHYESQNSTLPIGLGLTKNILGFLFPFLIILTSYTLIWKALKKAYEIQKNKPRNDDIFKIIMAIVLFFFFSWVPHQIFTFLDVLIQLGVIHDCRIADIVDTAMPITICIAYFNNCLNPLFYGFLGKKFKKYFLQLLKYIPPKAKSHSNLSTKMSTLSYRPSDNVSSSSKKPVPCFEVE

Rattus norvegicus [6] = experiment: Inhibition of AII pressor response by the compound in conscious, normotensive rats, at 0.3 (mg/kg) peroral dose; type: functional; summary of the method: as §2
Rattus norvegicus [7] = experiment: Inhibition of AII pressor response by the compound in conscious, normotensive rats, at 1 (mg/kg) intravenous dose; type: functional; summary of the method: as §2
Rattus norvegicus [8] = experiment: Inhibition of AII pressor response by the compound in conscious, normotensive rats, at 1 (mg/kg) peroral dose; type: functional; summary of the method: as §2
Rattus norvegicus [9] = experiment: Time from onset of action until significant (i.e., >=30%) inhibition of pressor response is no longer observed, at 1 (mg/kg) peroral dose; type: functional; summary of the method: as §1

Structure (SMILES)	pIC50 [2]	pIC50 [5]	further results
CCCCc1nn(-c2ccccc2C(F)(F)F)c(=O)n1Cc1ccc(-c2ccccc2S(=O)(=O)NC(=O)c2ccccc2C)cc1	6.96	9.25	Duration (Rattus norvegicus [4]): >6 h; Inhibition (Rattus norvegicus [7]): 89%; Inhibition (Rattus norvegicus [8]): 57%; Duration (Rattus norvegicus [9]): >2 h
CCCCc1nn(-c2ccccc2C(F)(F)F)c(=O)n1Cc1ccc(-c2ccccc2S(=O)(=O)NC(=O)c2cc(Br)sc2Br)cc1	7.08	9.17	–
CCCCc1nn(-c2ccccc2C(F)(F)F)c(=O)n1Cc1ccc(-c2ccccc2S(=O)(=O)NC(=O)c2ccccc2Br)cc1	7.35	9.40	–
CCCCc1nn(-c2ccccc2C(F)(F)F)c(=O)n1Cc1ccc(-c2ccccc2S(=O)(=O)NC(=O)c2occc2C)cc1	7.34	9.68	Duration (Rattus norvegicus [4]): >6 h; Inhibition (Rattus norvegicus [7]): 92%; Inhibition (Rattus norvegicus [8]): 71%; Duration (Rattus norvegicus [9]): >3.5 h
CCCCCCCC(=O)NS(=O)(=O)c1ccccc1-c1ccc(Cn2c(CCCC)nn(-c3ccccc3C(F)(F)F)c2=O)cc1	6.35	8.54	–
CCCCc1nn(-c2ccccc2C(F)(F)F)c(=O)n1Cc1ccc(-c2ccccc2S(=O)(=O)NC(=O)c2ccc(C#N)cc2)cc1	6.40	9.12	–
CCCCc1nn(-c2ccccc2C(F)(F)F)c(=O)n1Cc1ccc(-c2ccccc2S(=O)(=O)NC(=O)c2cc(OC)c(OC)c(OC)c2)cc1	5.19	7.68	–
CCCCc1nn(-c2ccccc2C(F)(F)F)c(=O)n1Cc1ccc(-c2ccccc2S(=O)(=O)Nc2ccc([N+](=O)[O-])cc2)cc1	5.28	7.11	–
CCCCc1nn(CC(C)(C)C)c(=O)n1Cc1ccc(-c2ccccc2S(=O)(=O)NC(=O)c2ccccc2)cc1	5.64	8.48	–
CCCCc1nn(-c2ccccc2Cl)c(=O)n1Cc1ccc(-c2ccccc2S(N)(=O)=O)cc1	4.62	6.09	–
CCCCc1nn(-c2ccccc2C(F)(F)F)c(=O)n1Cc1ccc(-c2ccccc2S(=O)(=O)NC(=O)c2cccc(Cl)c2Cl)cc1	6.11	9.14	–
CCCCc1nn(-c2c(Cl)cccc2Cl)c(=O)n1Cc1ccc(-c2ccccc2S(=O)(=O)NC(=O)c2ccccc2)cc1	6.30	8.59	–
CCCCc1nn(-c2ccccc2C(F)(F)F)c(=O)n1Cc1ccc(-c2ccccc2S(=O)(=O)NC(=O)Cc2ccccc2)cc1	6.62	8.80	–
CCCCc1nn(-c2ccccc2C(F)(F)F)c(=O)n1Cc1ccc(-c2ccccc2S(=O)(=O)NC(=O)c2cc(Cl)ccc2Cl)cc1	7.59	9.32	–
CCCCc1nn(-c2ccccc2C(F)(F)F)c(=O)n1Cc1ccc(-c2ccccc2S(=O)(=O)NC(=O)c2sccc2Cl)cc1	7.52	9.57	Duration (Rattus norvegicus [1]): >5 h; Duration (Rattus norvegicus [4]): >6 h; Inhibition (Rattus norvegicus [6]): 64%; Inhibition (Rattus norvegicus [7]): 90%
CCCCc1nn(-c2ccccc2C(F)(F)F)c(=O)n1Cc1ccc(-c2ccccc2S(=O)(=O)NC(=O)C(c2ccccc2)c2ccccc2)cc1	6.49	8.55	–
CCCCc1nn(-c2ccccc2C(F)(F)F)c(=O)n1Cc1ccc(-c2ccccc2S(=O)(=O)NC(=O)c2cccc(C(F)(F)F)c2)cc1	6.24	8.48	–
CCCCc1nn(-c2ccccc2Cl)c(=O)n1Cc1ccc(-c2ccccc2S(=O)(=O)NC(=O)c2ccccc2)cc1	6.23	8.85	–
CCCCc1nn(-c2ccccc2C(F)(F)F)c(=O)n1Cc1ccc(-c2ccccc2S(=O)(=O)NC(=O)c2ccccc2Cl)cc1	7.44	9.96	Duration (Rattus norvegicus [4]): >24 h; Duration (Rattus norvegicus [9]): >6 h
CCCCc1nn(-c2ccccc2C(F)(F)F)c(=O)n1Cc1ccc(-c2ccccc2S(=O)(=O)NC(=O)c2ccc(F)cc2)cc1	6.30	9.17	–
CCCCc1nn(-c2ccccc2C(F)(F)F)c(=O)n1Cc1ccc(-c2ccccc2S(=O)(=O)NS(=O)(=O)c2ccccc2)cc1	5.62	9.70	–
CCCCc1nn(-c2ccccc2C(F)(F)F)c(=O)n1Cc1ccc(-c2ccccc2S(=O)(=O)NC(=O)c2cccnc2Cl)cc1	6.28	9.00	–

More lines, main results first:

pIC50 [2]	pIC50 [5]	Structure (SMILES)	further results
6.77	9.38	CCCCc1nn(-c2ccccc2C(F)(F)F)c(=O)n1Cc1ccc(-c2ccccc2S(=O)(=O)NC(=O)OCC(C)C)cc1	Duration (Rattus norvegicus [1]): >5 h and >3.5 h; Inhibition (Rattus norvegicus [3]): 65%; Duration (Rattus norvegicus [4]): >6 h; Inhibition (Rattus norvegicus [6]): 61%; Inhibition (Rattus norvegicus [7]): 72%; Inhibition (Rattus norvegicus [8]): 63%; Duration (Rattus norvegicus [9]): >5 h
6.82	9.10	CCCCc1nn(-c2ccccc2C(F)(F)F)c(=O)n1Cc1ccc(-c2ccccc2S(=O)(=O)NC(=O)C(C)C)cc1	Duration (Rattus norvegicus [4]): >6 h; Inhibition (Rattus norvegicus [7]): 100%; Inhibition (Rattus norvegicus [8]): 45%; Duration (Rattus norvegicus [9]): 1.3 h
6.27	9.03	CCCCc1nn(-c2ccccc2C(F)(F)F)c(=O)n1Cc1ccc(-c2ccccc2S(=O)(=O)NC(=O)c2cccs2)cc1	Duration (Rattus norvegicus [4]): >5.5 h; Inhibition (Rattus norvegicus [7]): 76%; Inhibition (Rattus norvegicus [8]): 61%; Duration (Rattus norvegicus [9]): 4.3 h
6.57	8.70	CCCCc1nn(-c2ccccc2C(F)(F)F)c(=O)n1Cc1ccc(-c2ccccc2S(=O)(=O)NC(=O)CCOC)cc1	–
7.07	9.19	CCCCc1nn(-c2ccccc2C(F)(F)F)c(=O)n1Cc1ccc(-c2ccccc2S(=O)(=O)NC(=O)C2CC2(F)F)cc1 (configuration not stated)	Duration (Rattus norvegicus [1]): >4 h; Duration (Rattus norvegicus [4]): >5 h; Inhibition (Rattus norvegicus [6]): 59%; Inhibition (Rattus norvegicus [7]): 80%
7.00	9.41	CCCCc1nn(-c2ccccc2C(F)(F)F)c(=O)n1Cc1ccc(-c2ccccc2S(=O)(=O)NC(=O)C2CC3CCC2C3)cc1 (configuration not stated)	–
7.34	8.96	CCCCc1nn(-c2ccccc2C(F)(F)F)c(=O)n1Cc1ccc(-c2ccccc2S(=O)(=O)NC(=O)CC(C)(C)C)cc1	Duration (Rattus norvegicus [1]): >5.5 h; Inhibition (Rattus norvegicus [3]): 69%
6.89	8.48	CCCCc1nn(-c2ccccc2C(F)(F)F)c(=O)n1Cc1ccc(-c2ccccc2S(=O)(=O)NC(=O)C2C(C)(C)C2(C)C)cc1	–
6.80	9.82	CCCCc1nn(-c2ccccc2C(F)(F)F)c(=O)n1Cc1ccc(-c2ccccc2S(=O)(=O)NC(=O)C2CCCCC2)cc1	–
6.57	9.52	CCCCc1nn(-c2ccccc2C(F)(F)F)c(=O)n1Cc1ccc(-c2ccccc2S(=O)(=O)NC(=O)C2CCCCCC2)cc1	–
6.59	8.89	CCCCc1nn(-c2ccccc2C(F)(F)F)c(=O)n1Cc1ccc(-c2ccccc2S(=O)(=O)NC(=O)c2ccc(Cl)s2)cc1	–
7.46	9.46	CCCCc1nn(-c2ccccc2C(F)(F)F)c(=O)n1Cc1ccc(-c2ccccc2S(=O)(=O)NC(=O)C2SCCS2)cc1	–
6.52	8.96	CCCCc1nn(-c2ccccc2C(F)(F)F)c(=O)n1Cc1ccc(-c2ccccc2S(=O)(=O)NC(=O)NC(C)C)cc1	–
6.92	9.43	CCCCc1nn(-c2ccccc2C(F)(F)F)c(=O)n1Cc1ccc(-c2ccccc2S(=O)(=O)NC(=O)C2(C)CC2(Cl)Cl)cc1 (configuration not stated)	–
6.96	8.82	CCCCc1nn(-c2ccccc2C(F)(F)F)c(=O)n1Cc1ccc(-c2ccccc2S(=O)(=O)NC(=O)C2CC2)cc1	–
6.42	9.12	CCCCc1nn(-c2ccccc2C(F)(F)F)c(=O)n1Cc1ccc(-c2ccccc2S(=O)(=O)NC(=O)COCC)cc1	–
7.10	9.66	CCCCc1nn(-c2ccccc2C(F)(F)F)c(=O)n1Cc1ccc(-c2ccccc2S(=O)(=O)NC(=O)C2(C)SCCS2)cc1	–
6.40	9.10	CCCCc1nn(-c2ccccc2C(F)(F)F)c(=O)n1Cc1ccc(-c2ccccc2S(=O)(=O)NC(=O)C(F)(F)F)cc1	–
6.39	7.74	CCCc1nn(-c2ccccc2C(F)(F)F)c(=O)n1Cc1ccc(-c2ccccc2S(=O)(=O)NC(=O)C2CC2)cc1	–
